Rows were chosen to be rich in hits. Some 2.9% of all compounds tested hit in one or more screens of this group.
HSP90 inh = blocks HSP90-mediated luciferase refolding in reticulocyte lysate. Rabbit reticulocyte lysate, luciferase refolding luminescence, 3 h. inhibition, % at 5.6 µM. actives 0.91% (n = 290,000). AID 1789;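 active means inhibition above the screen-wide mean plus 3 SD, computed separately per campaign, cut at about 16% in these data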;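 further: 0% = DMSO wells and 100% = 60 µM geldanamycin wells; inhibitors lower the luminescence because luciferase stays unfolded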
SENP8 block-1 = SENP8 (human) protease inhibition; Q96LD8; recombinant SENP8, Nedd8 substrate fluorescence; inhibition, % at 20 µM; actives 0.64% (n = 360,000); in the data active means inhibition mostly above about 40%, no sharp cut-off; inactive means mostly below about 27%
Target sequence (Q96LD8 whole entry, looked up): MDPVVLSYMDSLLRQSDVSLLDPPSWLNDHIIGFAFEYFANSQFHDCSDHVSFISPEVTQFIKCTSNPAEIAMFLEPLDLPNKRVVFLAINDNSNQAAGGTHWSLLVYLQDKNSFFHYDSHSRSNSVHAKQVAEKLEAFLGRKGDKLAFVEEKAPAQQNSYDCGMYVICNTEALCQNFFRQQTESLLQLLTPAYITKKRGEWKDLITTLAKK
SENP8 block-2 = inhibitors of human SENP8 protease; Q96LD8; purified SENP8, Z-RLRGG-aminoluciferin cleavage, luminescence; actives 1.2% (n = 330,000); inhibition, % at 10 µM; AID 2540; in the data active means inhibition above about 50%
SENP7 block = blocks the human protease SENP7. Q9BQF6. inhibition, % at 5 µM. recombinant SENP7, Z-RLRGG-aminoluciferin luminescence, 40 min. actives 1.5% (n = 330,000);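 active means inhibition above about 50% at the single test dose, limit read from the data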;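 further: plate controls were DMSO with enzyme for no effect and no enzyme buffer wells for full effect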
SENP6 inh = inhibitors of human SENP6 protease | Q9GZR1 | Recombinant SENP6 catalytic domain, aminoluciferin luminescence | inhibition, % at 10 µM | actives 1.8% (n = 330,000);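 active means inhibition above about 50% at the single tested dose, limit read from the data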;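 further: plate controls were DMSO wells with enzyme for no effect and DMSO wells lacking enzyme for full effect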
SENP1 inh = inhibitors of human SENP1 SUMO protease catalytic domain | Q9P0U3 | recombinant SENP1 catalytic domain, CyPet-SUMO1-YPet FRET cleavage | inhibition, % at 10 µM | actives 0.21% (n = 360,000) | AID 624204;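 active means inhibition at least 30% at 10 µM, raw YFP signal under a set limit, fluorescence ratio 0.5 to 1.5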;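 further: 0% = enzyme with DMSO and 100% = no enzyme wells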
Target sequence (Q9P0U3 419-644 limits assumed): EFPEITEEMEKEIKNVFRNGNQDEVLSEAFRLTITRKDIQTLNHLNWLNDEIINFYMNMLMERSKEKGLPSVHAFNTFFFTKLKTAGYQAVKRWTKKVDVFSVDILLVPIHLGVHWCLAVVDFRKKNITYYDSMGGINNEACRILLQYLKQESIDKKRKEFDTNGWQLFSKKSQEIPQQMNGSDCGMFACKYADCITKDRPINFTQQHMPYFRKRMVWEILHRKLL
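Assay system – human recombinant His6-tagged SENP1 catalytic domain enzyme · Input – SENP1 enzyme, 20 pM final · Buffer or medium – Tris pH 8 buffer plus EDTA, NaCl, BME, BSA, NP40, catalase · Schedule – 50 min reaction at room temperature · Technique – FRET read of cyan and yellow fluorescence · Control set – no-enzyme wells low, DMSO-plus-enzyme wells high control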
HSP90 confirm = confirmation of HSP90 inhibitors. shares compounds with HSP90 inh. rabbit reticulocyte lysate, luciferase refolding luminescence, 3 h. inhibition, % at 5.9 µM. actives 64% (n = 2,300); in the data active means inhibition above about 18%;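 further: 0% = vehicle wells and 100% = reference inhibitor wells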
FLuc counter = blocks native firefly luciferase in HSP90 counter-screen; purified native firefly luciferase, luminescence; shares compounds with HSP90 inh; actives 48% (n = 2,300); inhibition, % at 5.9 µM; AID 1847;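 active means inhibition above the mean inhibition of all tested sample wells plus 3 SD, cut at about 10% in these data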;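 further: 0% = DMSO with luciferase and 100% = wells lacking luciferase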
* marks the source's active call; other numbers are inactive results.

Screening COc1cc(/C=N/Nc2ccc(Cl)c(C(=O)O)c2)ccc1OC(=O)c1ccco1 returned HSP90 inh 32*, SENP8 block-1 -72, SENP8 block-2 29, SENP7 block -3, SENP6 inh 33, SENP1 inh 0, HSP90 confirm 71* and FLuc counter -18.
Cc1ccc2cc(CCNC(=O)c3ccc(S(=O)(=O)N4CCOCC4)cc3)c(=O)[nH]c2c1 was read as HSP90 inh -2, SENP8 block-1 -31, SENP8 block-2 -10, SENP7 block -1, SENP6 inh 10 and SENP1 inh 0.
Cc1cc(NC(=O)c2cccnc2Cl)ccc1NC(=O)c1cc2ccccc2o1 was read as HSP90 inh -3, SENP8 block-1 4, SENP8 block-2 -6, SENP7 block -4, SENP6 inh -28 and SENP1 inh 2.
CSc1cccc(NC(=O)c2cnccn2)c1 was read as HSP90 inh 0, SENP8 block-1 17, SENP8 block-2 -5, SENP7 block -4, SENP6 inh -13 and SENP1 inh 3.
For O=C(O)c1ccc(S(=O)(=O)/N=C2\C=C(Nc3ccccc3F)C(=O)c3ccccc32)cc1 the results were HSP90 inh 92*, SENP8 block-1 88*, SENP8 block-2 96*, SENP7 block 65*, SENP6 inh 98*, SENP1 inh 1, HSP90 confirm 94* and FLuc counter -15.
`Cc1c(C#N)c(=O)c(-[n+]2ccccc2)c([S-])n1-c1ccc(Cl)cc1` gave HSP90 inh 12, SENP8 block-1 24, SENP8 block-2 -2, SENP7 block 10, SENP6 inh -3 and SENP1 inh -6.
`CCOc1ccc(N=C(NN)c2ccc3ccccc3n2)cc1` gave HSP90 inh 28*, SENP8 block-1 -46, SENP8 block-2 0, SENP7 block 1, SENP6 inh 24, SENP1 inh -6, HSP90 confirm 12 and FLuc counter -4.
CC(=O)Nc1cc(C(=O)OCC(=O)c2ccccc2)ccc1C was read as HSP90 inh 24*, SENP8 block-1 19, SENP8 block-2 -10, SENP7 block 3, SENP6 inh -8, SENP1 inh 1, HSP90 confirm 60* and FLuc counter -17.
CCC(=O)N/N=C/c1ccc(OS(=O)(=O)c2ccccc2)cc1 was read as HSP90 inh 22*, SENP8 block-1 15, SENP8 block-2 -14, SENP7 block 1, SENP6 inh -31, SENP1 inh 1, HSP90 confirm -1 and FLuc counter -4.
CCOC(=O)c1sc(N)c(C#N)c1CSc1nc2ccc(C)cc2[nH]1 was read as HSP90 inh 18*, SENP8 block-1 23, SENP8 block-2 -2, SENP7 block -13, SENP6 inh -15, SENP1 inh -19, HSP90 confirm 0 and FLuc counter -5.
`CC(C)(C)c1ccc(-c2nnc3sc(-c4ccccn4)nn23)cc1` gave HSP90 inh 40*, SENP8 block-1 -14, SENP8 block-2 -3, SENP7 block -7, SENP6 inh -7, SENP1 inh -1, HSP90 confirm 54* and FLuc counter 26*.
CC(=O)c1sc(-c2ccc(Cl)cc2)cc1N was read as HSP90 inh 18*, SENP8 block-1 -328, SENP8 block-2 14, SENP7 block 9, SENP6 inh 31, SENP1 inh -70, HSP90 confirm -6 and FLuc counter -19.
Screening CCOc1ccc2nc(COC(=O)c3cccs3)c(C(C)=O)[n+]([O-])c2c1 returned HSP90 inh 29*, SENP8 block-1 -41, SENP8 block-2 5, SENP7 block 2, SENP6 inh -20, SENP1 inh -2, HSP90 confirm -5 and FLuc counter -11.
For CN1C(C(=O)Nc2ccc(C(=O)O)cc2)=C(O)c2ccccc2S1(=O)=O the results were SENP8 block-1 -152, SENP8 block-2 -4, SENP7 block 0, SENP6 inh 10 and SENP1 inh 0.
CCCCN1C(=O)N(c2ccccc2Cl)C(C)(O)CC1(C)C (stereo not given) was read as HSP90 inh 1, SENP8 block-1 6, SENP8 block-2 -15, SENP7 block -3, SENP6 inh -13 and SENP1 inh 2.
`CCOC(=O)c1csc(NC(=O)c2cc3ccccc3o2)n1` gave HSP90 inh 58*, SENP8 block-1 -38, SENP8 block-2 -6, SENP7 block 1, SENP6 inh -12, SENP1 inh 0, HSP90 confirm 88* and FLuc counter -29.
Screening O=C(c1cn(-c2ccccc2)nc1-c1ccc(Br)cc1)N1CCOCC1 returned HSP90 inh 95*, SENP8 block-1 20, SENP8 block-2 -5, SENP7 block -1, SENP6 inh 7, SENP1 inh 1, HSP90 confirm 1 and FLuc counter -1.
`COc1ccc(C(=O)Cn2c(C)nc([N+](=O)[O-])c2Br)cc1` gave HSP90 inh 22*, SENP8 block-1 6, SENP8 block-2 0, SENP7 block 6, SENP6 inh -12, SENP1 inh 3, HSP90 confirm 1 and FLuc counter -7.
COc1ccc(/C(N)=N/OC(=O)Cc2cccs2)cc1OC was read as HSP90 inh 2, SENP8 block-1 11, SENP8 block-2 -10, SENP7 block -1, SENP6 inh -1 and SENP1 inh -1.
`COc1ccccc1/C=C/c1nc(S(=O)(=O)c2ccccc2)c(N(C)C)o1` gave HSP90 inh -1, SENP8 block-1 -399, SENP8 block-2 1, SENP7 block -1, SENP6 inh 11 and SENP1 inh -156.
CC(=O)N(C)/C=C1\Sc2ccccc2C1=O was read as HSP90 inh 36*, SENP8 block-1 -98, SENP8 block-2 -16, SENP7 block -8, SENP6 inh -6, SENP1 inh -143, HSP90 confirm -2 and FLuc counter -13.
For O=C(O)c1ccc2c(c1)C1C=CCC1C(c1cc3c(cc1Br)OCO3)N2 (stereo not given) the results were HSP90 inh 2, SENP8 block-1 8, SENP8 block-2 -1, SENP7 block -5, SENP6 inh -7 and SENP1 inh 14.
For CN(C)c1ccc2nc3ccc(=O)cc-3sc2c1 the results were SENP8 block-1 -4 and SENP1 inh 11.
COc1ccc(C(=O)Nc2cnccn2)cc1[N+](=O)[O-] was read as HSP90 inh 4, SENP8 block-1 13, SENP8 block-2 1, SENP7 block 5, SENP6 inh -18 and SENP1 inh 1.
